We go through three compounds from ChEMBL document CHEMBL1155221, “Identification of novel indanylsulfonamide guanylhydrazones as potent 5-HT6 serotonin receptor antagonists” (J Med Chem, 2009).

A value given as a limit tells only on which side of the number the result lay.

The target in assay [1] is T1, Adrenergic receptor alpha-2 (Homo sapiens, UniProt P08913+P18825+P18089).
T1 sequence (P08913 whole entry): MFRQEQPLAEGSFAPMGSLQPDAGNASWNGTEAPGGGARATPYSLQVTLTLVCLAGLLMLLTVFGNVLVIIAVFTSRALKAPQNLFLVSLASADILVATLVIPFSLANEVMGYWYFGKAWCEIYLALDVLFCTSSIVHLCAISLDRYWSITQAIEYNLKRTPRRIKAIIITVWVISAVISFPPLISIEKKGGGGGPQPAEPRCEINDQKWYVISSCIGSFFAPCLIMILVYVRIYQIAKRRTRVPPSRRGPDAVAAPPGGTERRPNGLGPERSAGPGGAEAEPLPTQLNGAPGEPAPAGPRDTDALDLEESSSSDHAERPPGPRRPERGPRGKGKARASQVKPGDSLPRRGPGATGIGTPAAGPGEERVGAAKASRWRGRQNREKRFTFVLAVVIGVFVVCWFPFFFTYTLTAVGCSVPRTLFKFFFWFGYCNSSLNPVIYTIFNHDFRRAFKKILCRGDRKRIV
T1 sequence (P18825 whole entry): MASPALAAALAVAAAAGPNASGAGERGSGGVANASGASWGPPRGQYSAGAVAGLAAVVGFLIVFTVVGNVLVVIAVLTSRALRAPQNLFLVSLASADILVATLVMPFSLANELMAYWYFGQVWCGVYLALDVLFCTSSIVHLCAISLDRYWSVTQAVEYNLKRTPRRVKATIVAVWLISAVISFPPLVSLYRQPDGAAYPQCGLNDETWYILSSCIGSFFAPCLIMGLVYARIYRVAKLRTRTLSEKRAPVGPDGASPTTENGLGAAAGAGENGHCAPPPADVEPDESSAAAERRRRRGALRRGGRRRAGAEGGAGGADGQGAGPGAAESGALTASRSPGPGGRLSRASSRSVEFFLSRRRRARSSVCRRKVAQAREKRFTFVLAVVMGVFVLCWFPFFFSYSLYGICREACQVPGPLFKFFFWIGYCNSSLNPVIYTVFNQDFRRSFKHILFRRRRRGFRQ
T1 sequence (P18089 whole entry): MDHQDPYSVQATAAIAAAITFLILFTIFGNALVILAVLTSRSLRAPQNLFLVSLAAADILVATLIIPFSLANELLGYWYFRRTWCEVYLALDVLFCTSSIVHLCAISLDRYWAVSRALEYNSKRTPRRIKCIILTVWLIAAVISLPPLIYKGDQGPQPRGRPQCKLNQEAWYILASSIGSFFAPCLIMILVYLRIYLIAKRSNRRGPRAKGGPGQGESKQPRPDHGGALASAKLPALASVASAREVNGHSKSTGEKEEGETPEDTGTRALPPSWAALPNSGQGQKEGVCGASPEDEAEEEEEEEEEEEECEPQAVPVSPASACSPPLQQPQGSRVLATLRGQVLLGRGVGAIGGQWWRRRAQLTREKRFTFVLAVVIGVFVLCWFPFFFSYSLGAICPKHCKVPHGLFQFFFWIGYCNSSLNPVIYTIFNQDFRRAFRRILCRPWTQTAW
Description: Inhibition of human alpha 2 adrenoceptor.

The target in assay [2] is T2, 5-hydroxytryptamine receptor 6 (Homo sapiens, UniProt P50406). Description: Antagonist activity at human 5HT6 receptor expressed in HEK293F cells assessed as inhibition of 5-HT-stimulated cAMP production at […] after 30 mins by HTRF assay relative to (+/-)-6-chloro-N-(3-(1-methylpyrrolidin-3-yl)-1H-inden-5-yl)imidazo[2,1-b]thiazole-5-sulfonamide. The assay is classed as functional, cell-based. Background: Changes in cAMP serve as a functional read-out for many G protein-coupled receptors.
T2 sequence (P50406 whole entry): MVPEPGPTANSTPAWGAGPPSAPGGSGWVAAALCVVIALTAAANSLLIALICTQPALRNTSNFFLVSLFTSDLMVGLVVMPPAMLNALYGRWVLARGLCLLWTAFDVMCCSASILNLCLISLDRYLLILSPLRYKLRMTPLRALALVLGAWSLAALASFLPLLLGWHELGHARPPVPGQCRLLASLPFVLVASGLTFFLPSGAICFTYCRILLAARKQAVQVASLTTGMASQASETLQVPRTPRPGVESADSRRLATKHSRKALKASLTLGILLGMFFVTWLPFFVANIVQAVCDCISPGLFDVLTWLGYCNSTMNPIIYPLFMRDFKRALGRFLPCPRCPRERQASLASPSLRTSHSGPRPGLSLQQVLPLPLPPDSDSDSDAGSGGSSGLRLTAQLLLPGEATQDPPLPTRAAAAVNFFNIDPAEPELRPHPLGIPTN

Assay [3] addresses T2, 5-hydroxytryptamine receptor 6. Kind of assay: Inhibition of [3H]LSD binding to human recombinant 5HT6 receptor expressed in HEK293 cells at 100 nM after 60 mins by liquid scintillation counting. The assay is classed as cell-based. The essentials:
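Single-point competition at 100 nM test compound against [3H]-LSD on membranes from HEK-293 cells expressing recombinant human 5-HT6 receptor. Percent inhibition of radioligand binding reported.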

Assay [4] concerns the target T3, 5-hydroxytryptamine receptor 2C (Homo sapiens, UniProt P28335).
T3 sequence (P28335 whole entry): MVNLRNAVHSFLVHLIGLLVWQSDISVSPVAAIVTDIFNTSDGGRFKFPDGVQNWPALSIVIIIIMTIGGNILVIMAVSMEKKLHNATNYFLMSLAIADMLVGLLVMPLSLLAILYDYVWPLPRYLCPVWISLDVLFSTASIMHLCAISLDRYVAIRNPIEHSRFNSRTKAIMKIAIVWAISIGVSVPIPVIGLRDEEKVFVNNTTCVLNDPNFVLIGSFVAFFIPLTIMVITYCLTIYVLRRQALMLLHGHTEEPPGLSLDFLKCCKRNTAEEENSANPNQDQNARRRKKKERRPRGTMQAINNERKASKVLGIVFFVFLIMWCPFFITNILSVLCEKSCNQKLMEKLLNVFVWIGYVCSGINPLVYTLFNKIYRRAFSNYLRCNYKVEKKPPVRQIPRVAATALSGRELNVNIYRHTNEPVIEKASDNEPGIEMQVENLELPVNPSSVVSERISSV
Kind of assay: Inhibition of human 5HT2C receptor.

For assay [5], the target named is T4, 5-hydroxytryptamine receptor 1A (Homo sapiens, UniProt P08908).
T4 sequence (P08908 whole entry): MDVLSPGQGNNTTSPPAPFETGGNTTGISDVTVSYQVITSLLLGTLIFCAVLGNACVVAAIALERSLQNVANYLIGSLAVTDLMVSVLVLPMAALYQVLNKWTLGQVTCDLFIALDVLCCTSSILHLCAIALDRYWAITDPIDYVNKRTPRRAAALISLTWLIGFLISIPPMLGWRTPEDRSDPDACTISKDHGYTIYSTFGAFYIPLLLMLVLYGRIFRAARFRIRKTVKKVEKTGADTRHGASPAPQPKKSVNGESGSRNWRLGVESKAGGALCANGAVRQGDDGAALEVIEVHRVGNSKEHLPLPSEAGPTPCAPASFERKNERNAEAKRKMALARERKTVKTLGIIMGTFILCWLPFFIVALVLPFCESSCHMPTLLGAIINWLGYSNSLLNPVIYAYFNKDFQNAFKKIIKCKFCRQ
Description: Inhibition of human 5HT1A receptor.

Broadly, the inhibition is the share of the control response that was lost under treatment. `O=S(=O)(Nc1ccc2c(c1)/C(=N/NC1=NCCN1)CC2)c1c(Cl)nc2sccn12`: the IC50 in assay [1] was more than 1 ×10⁴ nM; in assay [4], more than 10 µM. Also, in assay [2], the Imax is 173%. For the same compound, in assay [3], the inhibition was more than 80%.
`Cl.N=C(N)N/N=C1\CCc2ccc(NS(=O)(=O)c3c(Cl)nc4sccn34)cc21`: the values for the IC50 in assay [5], in assay [1] and in assay [4] were more than 10 µM, more than 1 ×10⁴ nM and more than 10 µM, respectively. The Imax in assay [2] stood at 127%. In addition, the inhibition in assay [3] was more than 80%.
As to `CC1Cc2ccc(NS(=O)(=O)c3c(Cl)nc4sccn34)cc2/C1=N/NC(=N)N.Cl` (racemic), the IC50 in assay [5], in assay [1] and in assay [4] was more than 1 µM throughout. The Imax in assay [2] was determined as 157%. Also, the inhibition in assay [3] is more than 80%.
